# In ChEMBL document CHEMBL3407432, “Fused heterocycles bearing bridgehead nitrogen as potent HIV-1 NNRTIs. Part 3: optimization of [1,2,4]triazolo[1,5-a]pyrimidine core via structure-based and physicochemical property-driven approaches” (Eur J Med Chem, 2015):
# Counter-ions that a name gives are not always drawn.
# Legend:
# [1] = tested on: Human immunodeficiency virus 1; experiment: Antiviral activity against HIV1 RES056 expressing reverse transcriptase K103N + Y181C double mutant infected in human MT4 cells assessed as reduction in virus-induced cytopathic effect after 5 days by MTT assay; type: functional, organism-based; details: Human immunodeficiency virus 1, RES056, MT4, 120 h
# Summary of the method: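 MT-4 cells resuspended at 6 × 10⁵ cells/mL, infected with HIV-1 RES056 stock at 100–300 CCID50, compound in serial five-fold dilutions in triplicate wells alongside mock-infected wells. Viability read by MTT after 5 days.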
# [2] = Selectivity index, ratio of CC50 for mock-infected human MT4 cells to EC50 for HIV1 RES056 expressing reverse transcriptase K103N + Y181C double mutant; type: toxicity, cell-based; details: read-out: Ratio CC50/EC50
# [3] = Selectivity index, ratio of CC50 for mock-infected human MT4 cells to EC50 for HIV1 3B infected in human MT4 cells; type: toxicity, cell-based; details: mock-infected MT4 cells and MT4 cells infected with HIV1 3B, read-out: Ratio CC50/EC50
# [4] = tested on: Human immunodeficiency virus 1; experiment: Antiviral activity against HIV1 3B infected in human MT4 cells assessed as reduction in virus-induced cytopathic effect after 5 days by MTT assay; type: functional, organism-based; details: Human immunodeficiency virus 1, 3B, MT4, 120 h
# Summary of the method: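 MT-4 cells at 6 × 10⁵ cells/mL infected with HIV-1 IIIB stock at 100-300 CCID50. Test compounds added as serial five-fold dilutions in triplicate wells. Viability of infected cells read spectrophotometrically by MTT 5 days after infection. Values are the mean ± SD of at least two parallel tests.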
# [5] = Solubility in water at pH 7.0 after 2 hrs by HPLC-UV method; type: physicochemical
# Summary of the method: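 DMSO stock spiked into purified water to 1% final DMSO. Shaken 2 h at 3000 rpm at room temperature, left 1 h, then filtered through a 0.22 membrane. Filtrate quantified by HPLC-UV on a C18 column (150 × 4.6 mm) with MeOH/water 85/15 at 1.0 mL/min. Measured at pH 7, in duplicate.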
# [6] = Lipophilicity, log P of the compound at pH 7.0 by HPLC method; type: physicochemical; details: buffer
# Summary of the method: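 Log P measured at pH 7 by HPLC, in duplicate.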
# [7] = biological target: Human immunodeficiency virus type 1 reverse transcriptase (Human immunodeficiency virus 1, UniProt Q72547); experiment: Inhibition of HIV1 reverse transcriptase assessed as reduction in biotin-labeled dUTP incorporation into DNA after 1 hr using poly(A) x oligo(dT)15 template/primer hybrid, digoxigenin and biotin-labeled nucleotides
# Summary of the method: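 Recombinant HIV-1 RT, colorimetric ELISA kit. Poly(A)·oligo(dT)15 template/primer with biotin- and DIG-labelled dNTPs in lysis buffer ± inhibitor, 1 h at 37 °C. Serial five-fold dilutions tested. IC50 is the concentration halving labelled dUTP incorporation.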
Structure (SMILES),EC50 [1],selectivity ratio [2],selectivity ratio [3],EC50 [4],solubility at 2 h [5],logP [6],IC50 [7]
COC(=O)c1ccc(CN2CCC(Nc3cc(Oc4c(C)cc(C)cc4C)n4ncnc4n3)CC2)cc1,> 10000 nM,< 1,686,15 nM,,,
Cc1cc(C)c(Oc2cc(NC3CCN(Cc4ccc(F)cc4)CC3)nc3ncnn23)c(C)c1,> 24000 nM,< 1,424,56 nM,,,
Cc1cc(C)c(Oc2cc(NC3CCN(Cc4c(F)cccc4F)CC3)nc3ncnn23)c(C)c1,> 25000 nM,< 1,57,439 nM,,,
Cc1cc(C)c(Oc2cc(NC3CCN(Cc4ccc(F)c(F)c4)CC3)nc3ncnn23)c(C)c1,> 23000 nM,< 1,346,67 nM,,,
Cc1cc(C)c(Oc2cc(NC3CCN(Cc4cc(F)ccc4F)CC3)nc3ncnn23)c(C)c1,> 24000 nM,< 1,243,98 nM,,,
Cc1cc(C)c(Oc2cc(NC3CCN(Cc4cccc(Cl)c4)CC3)nc3ncnn23)c(C)c1,> 20000 nM,< 1,1640,12 nM,,,
O=C1Nc2ccc(Cl)cc2[C@@](C#CC2CC2)(C(F)(F)F)O1 [EFAVIRENZ],,,,6.3 nM,,,
Nc1ccn([C@@H]2CS[C@H](CO)O2)c(=O)n1 [LAMIVUDINE],,,> 39,,,,
Cc1cc(C#N)cc(C)c1Oc1nc(Nc2ccc(C#N)cc2)nc(N)c1Br [ETRAVIRINE],,,,1.8 nM,< 1 µg/mL,> 5,
Cc1cc(C)c(Oc2cc(NC3CCN(Cc4ccc([N+](=O)[O-])cc4)CC3)nc3ncnn23)c(C)c1,> 18000 nM,< 1,522,35 nM,,,
O=c1[nH]cnc2c1ncn2[C@H]1CC[C@@H](CO)O1 [DIDANOSINE],,,> 9,,,,
Cc1cc(C)c(Oc2cc(NC3CCN(Cc4ccccc4C)CC3)nc3ncnn23)c(C)c1,> 24000 nM,< 1,590,42 nM,,,
Cc1ccc(CN2CCC(Nc3cc(Oc4c(C)cc(C)cc4C)n4ncnc4n3)CC2)cc1,> 49000 nM,< 1,679,72 nM,,,
CC(=O)c1ccc(CN2CCC(Nc3cc(Oc4c(C)cc(C)cc4C)n4ncnc4n3)CC2)cc1,> 18000 nM,< 1,2060,8.7 nM,,,
Cc1cc(C)c(Oc2cc(NC3CCN(Cc4ccc(S(N)(=O)=O)cc4)CC3)nc3ncnn23)c(C)c1,22000 nM,2,1890,27 nM,,,
Cc1cc(C)c(Oc2cc(NC3CCN(CC4CCCCC4)CC3)nc3ncnn23)c(C)c1,> 13000 nM,< 1,50,245 nM,,,

Structure (SMILES),EC50 [1],selectivity ratio [2],selectivity ratio [3],EC50 [4],solubility at 2 h [5],logP [6],IC50 [7]
Cc1cc(C)c(Oc2cc(NC3CCN(Cc4ccccc4F)CC3)nc3ncnn23)c(C)c1,> 25000 nM,< 1,520,48 nM,,,
Cc1cc(C)c(Oc2cc(NC3CCN(Cc4ccc(S(C)(=O)=O)cc4)CC3)nc3ncnn23)c(C)c1,13000 nM,2,2550,8.1 nM,10.3 µg/mL,1.91,500 nM
Cc1cc(C)c(Oc2cc(NC3CCN(Cc4ccc(F)cc4F)CC3)nc3ncnn23)c(C)c1,> 23000 nM,< 1,255,90 nM,,,
CC(C)Nc1cccnc1N1CCN(C(=O)c2cc3cc(NS(C)(=O)=O)ccc3[nH]2)CC1 [DELAVIRDINE MESYLATE],> 36000 nM,1,> 67,540 nM,,,
Cc1cc(C)c(Oc2cc(NC3CCN(Cc4ccc(C(N)=O)cc4)CC3)nc3ncnn23)c(C)c1,> 24000 nM,< 1,1180,21 nM,,,
Cc1cc(C)c(Oc2cc(NC3CCN(Cc4ccc(C#N)cc4)CC3)nc3ncnn23)c(C)c1,> 14000 nM,< 1,689,20 nM,,,
Cc1cc(C)c(Oc2cc(NC3CCN(CC(=O)Nc4ccc(C(=O)O)cc4Br)CC3)nc3ncnn23)c(C)c1,> 89000 nM,< 1,39,2280 nM,,,
Cc1ccnc2c1NC(=O)c1cccnc1N2C1CC1 [NEVIRAPINE],≥ 7600 nM,,,,,,
Cc1cc(C)c(Oc2cc(NC3CCN(Cc4ccccc4C#N)CC3)nc3ncnn23)c(C)c1,> 27000 nM,< 1,356,77 nM,,,
Cc1cc(C)c(Oc2cc(NC3CCN(Cc4ccc(Br)cc4)CC3)nc3ncnn23)c(C)c1,> 30000 nM,< 1,320,92 nM,,,
Cc1cc(C)c(Oc2cc(NC3CCN(Cc4cccc(F)c4)CC3)nc3ncnn23)c(C)c1,≥ 39000 nM,≤ 1,≥ 238,104 nM,,,
Cc1cc(C)c(Oc2cc(NC3CCN(Cc4ccncc4)CC3)nc3ncnn23)c(C)c1,6400 nM,7,2650,17 nM,,,
Cc1cc(C)c(Oc2cc(NC3CCN(Cc4ccccc4)CC3)nc3ncnn23)c(C)c1,> 25000 nM,< 1,708,36 nM,,,
Cc1cc(C)c(Oc2cc(NC3CCN(Cc4cccc(C#N)c4)CC3)nc3ncnn23)c(C)c1,> 25000 nM,< 1,1320,19 nM,,,
COC(=O)c1ccc(NC(=O)CN2CCC(Nc3cc(Oc4c(C)cc(C)cc4C)n4ncnc4n3)CC2)c(Cl)c1,> 86000 nM,< 1,315,277 nM,,,
Cc1cn([C@H]2C[C@H](N=[N+]=[N-])[C@@H](CO)O2)c(=O)[nH]c1=O [ZIDOVUDINE],10 nM,,,,,,
